Screening results from PubChem.
The list is not random: actives were taken first. Their share in the collection is about 2.7%.
Hck-Nef inh – blocks Nef-activated human Hck kinase; Recombinant Hck-YEEI plus Nef, Z-Lyte FRET kinase assay; AID 463187; inhibition, % at 20 µM; 220,000 tested, 0.68% active; P08631;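 active = Hck-Nef kinase inhibition above about 50%, limit read from the data; inactive = inhibition below that limit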
Wee1 degr inh – inhibitors of human Wee1 degradation; HeLa Luc-Wee1K328M stability, luciferase luminescence; 100% = proteasome inhibitor MG132 effect; P30291; 220,000 tested, 1.2% active; reporter increase, % at 5 µM;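 active = activation above the mean of all tested compounds plus 3 SD, set per screening run, cut at about 8.8% in these data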;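 note: cells exposed to compound for 20 h before luminescence read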
Mdm2 ligase inh – inhibitors of human Mdm2 E3 ubiquitin ligase; Q00987; cell-based MDM2 ubiquitination luciferase reporter, 2 h; 0 = plate control, 100 = twice control, blank-subtracted; signal enhancement, % at 5 µM; 210,000 tested, 0.11% active; AID 1230;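 active = signal enhancement of 30% or more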;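 note: luminescence tracks abundance of the self-degrading MDM2-luciferase fusion protein; higher signal means inhibition of MDM2 E3 ligase activity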
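Material: Stable MDM2–luciferase fusion reporter cells | Amount: 2000 cells seeded into each well | Dosing: One concentration, 5 µM, with 0.2% DMSO | Incubation: 4 h cell settling then 2 h compound exposure, 37 °C | Measured by: Luciferase luminescence | Read-out basis: % enhancement relative to plate controls after blank subtraction | Benchmarks: Control and blank well means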
14-3-3 Bad PPI – disrupts binding of bovine 14-3-3 zeta to phospho-Bad peptide; TR-FRET 14-3-3zeta/Dy647-pBad peptide displacement, 1 h; AID 781; inhibition, % at 21.7 µM; 220,000 tested, 0.71% active;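 active = inhibition above about 70%, limit read from the data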
Target sequence (P63103 whole entry, looked up): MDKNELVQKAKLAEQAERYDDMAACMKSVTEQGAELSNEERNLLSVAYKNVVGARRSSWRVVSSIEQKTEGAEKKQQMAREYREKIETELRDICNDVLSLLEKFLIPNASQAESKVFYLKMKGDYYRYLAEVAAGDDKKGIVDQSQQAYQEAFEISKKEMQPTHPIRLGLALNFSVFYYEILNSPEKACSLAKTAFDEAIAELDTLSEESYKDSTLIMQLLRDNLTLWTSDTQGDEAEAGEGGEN
TbHK1 inh – blocks Trypanosoma brucei hexokinase 1 activity | recombinant TbHK1, G6PDH-coupled NADH A340 | inhibition, % at 10 µM | 220,000 tested, 0.11% active;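 active = inhibition of 50% or more in the single-dose primary screen; inactive = inhibition below 50%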
Large screens that a line does not name were inactive; [ ] = dose if it differs, or a comment.

Cc1c(/C(O)=C2/C(=O)C(=O)N(CCN(C)C)C2c2ccc(C(C)C)cc2)cnn1-c1ccccc1 (stereo not given)	14-3-3 Bad PPI 88
CCOC(=O)C1(Cc2cccc(OC)c2)CCN(Cc2cc(OC)ccc2OC)CC1	14-3-3 Bad PPI 80.2
Cc1ccc(CN2CCCC(CO)(Cc3ccccc3C)C2)s1 (stereo not given)	Wee1 degr inh 8.9
CCOCCCNC(=O)C(NC(=O)c1ccc(NC(C)=O)cc1)c1ccc(C)cc1 (stereo not given)	none
COC(=O)C1=C(C)N(c2ccc(OC)c(OC)c2)C(=O)/C1=C\c1ccco1	Wee1 degr inh 8.9
COc1cc(CNc2ccc(CNc3ncn[nH]3)cc2)ccc1OCc1ccccc1	Wee1 degr inh 10.1
COc1cc(C(=O)NCc2ccc(C(=O)NCC(OC)OC)cc2)cc(OC)c1OC	14-3-3 Bad PPI 72
O=C(N/N=C/c1c[nH]c2ccccc12)C1COc2ccccc2O1 (stereo not given)	14-3-3 Bad PPI 82[fluorescence artefact?]
CC(C)Oc1ccc2c(=O)c(-c3ccccc3)coc2c1	none (no result: Mdm2 ligase inh)
O=C1SC(SC(=Nc2ccccc2)Nc2ccccc2)C(=O)N1c1ccccc1 (stereo not given)	none
Cc1cccc(N2CCN(Cc3ccoc3)CC2)c1C	14-3-3 Bad PPI 73.7
O=C(NCc1n[nH]c(=S)n1-c1cccc(Cl)c1)c1ccc(S(=O)(=O)N2CCCC2)cc1	Wee1 degr inh 11
Cc1nn(C)c(Cl)c1C(=O)NCC(=O)O	none
COc1cccc(N=c2oc3c(C)ncc(CO)c3cc2C(=O)Nc2ccccc2OC)c1	14-3-3 Bad PPI 91[fluorescence artefact?]
CNC(=S)N(CCc1ccc(S(N)(=O)=O)cc1)C1CC(=O)N(c2ccccc2F)C1=O (stereo not given)	14-3-3 Bad PPI 79.4
Cc1ccc(C)c(Sc2ccc(NC(=O)CCl)cc2)c1	Wee1 degr inh 16
COc1ccc(NC(=O)CSc2ccccn2)cc1OC	14-3-3 Bad PPI 72.0
CN(C)c1ccc(/C=C/C=N/Nc2nc(N3CCOCC3)nc(N3CCOCC3)n2)cc1	none
CC1=C(C(=O)O)N2C(=O)C(NC(=O)c3nn(C)cc3[N+](=O)[O-])C2SC1 (stereo not given)	none
O=C(O)C1CCCCC1C(=O)NCCc1ccncc1 (stereo not given)	14-3-3 Bad PPI 72.3
CCOCCCNC(=O)C(NC(=O)c1ccc(NC(C)=O)cc1)c1ccccc1 (stereo not given)	14-3-3 Bad PPI 73.5
COc1cccc(Nc2ccccc2C(=O)O)c1	none
O=C1Nc2ccccc2C1=Nc1ccc(S(=O)(=O)Nc2nccs2)cc1	Hck-Nef inh 67.0
NC(=O)COC(=O)c1ccc(-c2ccc(O)cc2)cc1	Wee1 degr inh 9.8
CCOc1ccc(NC(=S)N(CCN2CCOCC2)Cc2ccc3c(c2)CCCN3CC)cc1	none
CC(OC(=O)CCc1nc2ccccc2[nH]c1=O)c1ccccc1 (stereo not given)	Wee1 degr inh 10.7
COCc1cc(=O)[nH]c(Nc2nc3ccc(C)cc3o2)n1	Wee1 degr inh 8.9, Mdm2 ligase inh 35.9
Cc1noc(NS(=O)(=O)c2ccc(NC(=O)CSc3nc4ccccc4s3)cc2)c1C	none
O/N=C(/CCc1ccccc1)C1(O)CCCCC1	none
N#C/C=C(/N)N1CCN(c2ccc(Cl)c(Cl)c2)CC1	none
O=C(CSc1nc(O)cc(=O)n1-c1ccccc1)Nc1nc2ccccc2s1	none
CCSCc1nnc(SCC(=O)Nc2ccc(F)cc2)n1CC	none
CSc1nc(-c2ccco2)nn1S(=O)(=O)c1ccccc1	14-3-3 Bad PPI 81.5
Cc1ccc2nc(=O)c(NNc3ccccc3)cnc2c1	Hck-Nef inh 94
CCOC(=O)c1sc(-c2ccccn2)nc1C	none
C/C=C1\C(OC2OC(CO)C(O)C(O)C2O)OC=C(C(=O)OC)C1CC(=O)OCC1C(C)C(OC(=O)CC2C(C(=O)OC)=COC(OC3OC(CO)C(O)C(O)C3O)/C2=C\C)CC1C(CO)CO (stereo not given)	none
O=C(COc1ccc(-c2nnco2)cc1)N1CCN(S(=O)(=O)c2ccc3ccccc3c2)CC1	none
Cc1nc(C)c(C(=O)NCCC(c2ccccc2)c2ccccc2)o1	14-3-3 Bad PPI 92
CCC(C(=O)NC1CCCCC1)N(Cc1cccs1)C(=O)c1snc(C(N)=O)c1N (stereo not given)	Wee1 degr inh 9.8
COc1cc(NS(=O)(=O)c2ccc(NC(=S)NC(=O)c3sc4cc(F)ccc4c3Cl)cc2)nc(OC)n1	none
CCOC(=O)c1c(-c2ccc(C)o2)csc1NC(=O)CN1CCCCC1	none
COc1ccccc1C(=O)N(CCC1CCCN1C)c1nc2ccccc2s1 (stereo not given)	none
Cc1cccc(-c2cc(C(=O)Nc3ccc4c(c3)OCCO4)c3ccccc3n2)c1	none
